Results from paper PMC3177601 (Bioorganic & medicinal chemistry letters, 2009).
Where two headings read alike, the source gives them in different places.

Columns and labels:
M5 [1] = target: T1, M5 (Homo sapiens, UniProt P08912); experiment: M5 fold-shift experiments of the ACh CRC in M5 CHO cells; type: cell-based; settings: 30 μM compound
T1 sequence (P08912 1-532): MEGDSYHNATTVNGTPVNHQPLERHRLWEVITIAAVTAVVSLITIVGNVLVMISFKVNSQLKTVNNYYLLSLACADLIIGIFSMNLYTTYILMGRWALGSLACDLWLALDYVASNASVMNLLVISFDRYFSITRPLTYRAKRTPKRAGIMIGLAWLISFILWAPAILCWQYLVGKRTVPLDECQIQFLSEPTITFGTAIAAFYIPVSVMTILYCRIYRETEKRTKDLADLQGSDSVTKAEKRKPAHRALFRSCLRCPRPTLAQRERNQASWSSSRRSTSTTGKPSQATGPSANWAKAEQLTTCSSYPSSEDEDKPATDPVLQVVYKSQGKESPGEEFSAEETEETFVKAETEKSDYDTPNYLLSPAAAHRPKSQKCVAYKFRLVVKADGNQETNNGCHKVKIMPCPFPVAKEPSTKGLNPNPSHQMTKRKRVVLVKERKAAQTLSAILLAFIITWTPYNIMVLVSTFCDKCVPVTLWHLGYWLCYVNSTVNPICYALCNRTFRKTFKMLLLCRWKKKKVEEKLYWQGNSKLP
How it was run: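 Fold-shift assay in M5 CHO cells: a full ACh concentration-response curve is run with or without 30 μM test compound, read out as intracellular calcium mobilization. Potentiation is taken as the leftward shift of the ACh curve. Values are means of at least three independent determinations.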

M3 = M3 (Homo sapiens, UniProt P20309); experiment: M3 calcium mobilization assay in M3 CHO cells; type: cell-based; settings: at 30 μM
M3, sequence (P20309 whole entry): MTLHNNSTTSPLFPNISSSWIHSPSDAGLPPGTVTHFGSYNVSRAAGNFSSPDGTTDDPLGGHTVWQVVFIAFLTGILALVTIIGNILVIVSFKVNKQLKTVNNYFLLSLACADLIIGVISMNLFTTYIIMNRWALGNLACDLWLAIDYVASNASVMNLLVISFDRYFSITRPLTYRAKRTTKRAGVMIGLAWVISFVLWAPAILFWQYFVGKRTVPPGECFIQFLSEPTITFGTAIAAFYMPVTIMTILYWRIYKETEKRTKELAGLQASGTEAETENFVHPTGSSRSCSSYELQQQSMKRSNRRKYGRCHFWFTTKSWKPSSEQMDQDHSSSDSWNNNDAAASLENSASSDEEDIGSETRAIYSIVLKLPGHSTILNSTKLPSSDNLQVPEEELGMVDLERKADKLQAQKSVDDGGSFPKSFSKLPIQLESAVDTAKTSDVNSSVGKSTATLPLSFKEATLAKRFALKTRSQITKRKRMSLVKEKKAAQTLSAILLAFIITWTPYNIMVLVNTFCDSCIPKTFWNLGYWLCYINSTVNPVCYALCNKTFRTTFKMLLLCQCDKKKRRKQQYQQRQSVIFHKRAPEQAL
How it was run: (§1)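 Test compound at 30 μM is added with an EC20 concentration of ACh. Readout is intracellular calcium mobilization in CHO cells expressing the given mAChR subtype; M2 and M4 cells are co-transfected with Gqi5 for calcium coupling. Values are means of at least three independent determinations.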

M2 = target: T2, M2 (Homo sapiens, UniProt P08172); experiment: M2 calcium mobilization assay in M2 CHO cells co-transfected with Gqi5; type: cell-based
T2 sequence (P08172 1-466): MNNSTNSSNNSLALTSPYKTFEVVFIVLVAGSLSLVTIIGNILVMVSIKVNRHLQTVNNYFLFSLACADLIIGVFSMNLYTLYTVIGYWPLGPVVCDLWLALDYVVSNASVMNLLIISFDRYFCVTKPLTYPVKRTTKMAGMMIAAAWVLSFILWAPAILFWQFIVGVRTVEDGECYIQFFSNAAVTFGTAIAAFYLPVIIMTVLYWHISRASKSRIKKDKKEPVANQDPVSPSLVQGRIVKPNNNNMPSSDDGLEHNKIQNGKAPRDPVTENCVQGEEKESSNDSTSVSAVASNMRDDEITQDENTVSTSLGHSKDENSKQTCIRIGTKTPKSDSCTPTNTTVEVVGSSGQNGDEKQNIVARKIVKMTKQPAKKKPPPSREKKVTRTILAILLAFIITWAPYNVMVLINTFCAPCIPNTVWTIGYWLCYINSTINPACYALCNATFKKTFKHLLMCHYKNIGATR
How it was run: as §1

M4 = target: T3, M4 (Homo sapiens, UniProt P08173); experiment: M4 calcium mobilization assay in M4 CHO cells co-transfected with Gqi5; type: cell-based
T3 sequence (P08173 1-479): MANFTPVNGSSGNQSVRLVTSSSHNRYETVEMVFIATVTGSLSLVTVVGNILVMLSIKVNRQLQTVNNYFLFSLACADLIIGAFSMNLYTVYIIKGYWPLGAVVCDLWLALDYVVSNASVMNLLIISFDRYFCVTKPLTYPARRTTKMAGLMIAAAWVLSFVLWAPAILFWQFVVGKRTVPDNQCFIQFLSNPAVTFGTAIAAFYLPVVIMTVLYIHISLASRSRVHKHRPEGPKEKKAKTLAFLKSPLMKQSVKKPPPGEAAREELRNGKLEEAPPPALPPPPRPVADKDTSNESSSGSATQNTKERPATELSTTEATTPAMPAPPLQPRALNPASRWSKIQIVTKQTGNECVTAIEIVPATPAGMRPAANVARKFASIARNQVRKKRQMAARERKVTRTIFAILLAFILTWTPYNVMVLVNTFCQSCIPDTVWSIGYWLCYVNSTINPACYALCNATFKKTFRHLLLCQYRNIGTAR
How it was run: as §1

M5 [2] = target: T1, M5; settings: cited from earlier work
M5 [3] = target: T1, M5; settings: 30 μM compound; cited from earlier work
M1 = target: T4, M1 (Homo sapiens, UniProt P11229); experiment: M1 PAM intracellular calcium mobilization assay in M1 CHO cells; type: cell-based; settings: at 30 μM
T4 sequence (P11229 1-460): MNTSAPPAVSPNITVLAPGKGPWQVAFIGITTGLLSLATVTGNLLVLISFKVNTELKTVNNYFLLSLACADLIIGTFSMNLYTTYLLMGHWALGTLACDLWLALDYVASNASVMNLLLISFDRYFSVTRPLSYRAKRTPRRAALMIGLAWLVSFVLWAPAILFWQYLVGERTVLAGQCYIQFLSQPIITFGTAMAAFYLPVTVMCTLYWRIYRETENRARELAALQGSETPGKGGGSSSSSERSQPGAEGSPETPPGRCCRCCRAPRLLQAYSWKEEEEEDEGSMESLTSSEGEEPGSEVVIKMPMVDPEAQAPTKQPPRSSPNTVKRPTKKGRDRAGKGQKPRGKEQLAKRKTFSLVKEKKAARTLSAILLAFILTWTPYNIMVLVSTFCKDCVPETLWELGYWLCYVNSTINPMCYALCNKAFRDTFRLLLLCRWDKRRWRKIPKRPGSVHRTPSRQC
How it was run: as §1

M1–M4 = experiment: mAChR selectivity CRCs at M1-M5 CHO cells with submaximal ACh; type: cell-based; settings: CRCs at M1-M5 CHO cells with EC20 of ACh
How it was run: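 Test compound concentration-response curves are run against an EC20 of ACh in mAChR-expressing CHO cells, read out as intracellular calcium mobilization. M2 and M4 lines are co-transfected with Gqi5. Response is expressed as % of ACh maximum. Values are means of at least three independent determinations.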

[4] = at 30 μM, cells co-transfected with Gqi5

O=C1C(=O)N(Cc2ccc(-c3ccccc3)cc2)c2ccc(OC(F)(F)F)cc21 [6a]
leftward shift of the ACh CRC at M5 (M5 [1]): > 50 fold
elevation of an ACh EC20 / activation at M3 (M3): only modest activation

O=C1C(=O)N(Cc2ccc(-c3ccsc3)cc2)c2ccc(OC(F)(F)F)cc21 [6b]
leftward shift of the ACh CRC at M5 (M5 [1]): > 50 fold

O=C1C(=O)N(Cc2ccc(Br)cc2)c2ccccc21 [VU0119498]
activity at M2 (M2; Gi/o-coupled M2, cells co-transfected with Gqi5): devoid of activity
activity at M4 (M4; Gi/o-coupled M4, cells co-transfected with Gqi5): devoid of activity

COc1ccc(CN2C(=O)C(=O)c3cc(OC(F)(F)F)ccc32)cc1 [VU0238429]
increase of ACh affinity for M5 (M5 [2]; 30 μM compound): ~ 11 fold
displacement of [3H]-NMS from binding to M5 (M5 [2]): did not displace
leftward shift of the ACh CRC at M5 (M5 [3]): 14 fold

O=C1C(=O)N(Cc2ccc(Oc3ccccc3)cc2)c2ccc(OC(F)(F)F)cc21 [VU0400265]
elevation of an ACh EC20 at M2 (M2; [4]): no elevation
leftward shift of the ACh CRC at M5 (M5 [1]): ~ 5 fold
elevation of an ACh EC20 at M4 (M4; [4]): no elevation
elevation of an ACh EC20 / activation at M3 (M3): no elevation
elevation of an ACh EC20 at M1 (M1): no elevation

COc1ccc(CN2C(=O)C(=O)c3ccc(OC(F)(F)F)cc32)cc1 [compound 11]
mAChR selectivity (M1–M4): lost

O=C1C(=O)N(Cc2ccc(-c3ccccc3)cc2)c2cc(OC(F)(F)F)ccc21 [compound 12]
mAChR selectivity (M1–M4): lost
